Assay: Toxicity liver stage against HepG2, at 10uM
Type: cell-based
Parameters: test concentration 10 uM, cell line HepG2-A16-CD81EGFP
Settings: human, HepG2-A16-CD81EGFP cells; read-out: INHIBITION
Summary of the method: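 Uninfected HepG2-A16-CD81EGFP cells, 3 × 10^3 per well, 1536-well, plated on prespotted compound at 10 μM final, parasite-free screening media added to match infected plates; puromycin 10 μM positive, DMSO 0.5% negative; run in parallel with 48 h PbLuc assay at 37 °C, 5% CO2; viability by CellTiter-Glo luminescence, normalized to controls.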

SMILES	cytotoxicity at 10 µM [%]
Cc1ccc(CNC(=O)c2c[nH]nc2NC(=O)C2COCCO2)cc1 (centres undefined)	-9.95
Cc1ccc(N2CCCC(NCc3c(C)noc3C)C2)nn1 (centres undefined)	-5.88
COc1cccc(COCC(=O)NC2CCN(CC(N)=O)CC2)c1	-8.47
COC(CNC(=O)NCc1c(C)cc(C)[nH]c1=O)c1ccccc1 (centres undefined)	-6.12
Cc1ccc(S(=O)(=O)Nc2c(C)nc(N3CCCC3)nc2C)cc1	-0.243
CCOCC1CC2(CCN(C(=O)CC3=CCCCC3)CC2)CO1 (centres undefined)	-3.95
COCCCN(Cc1ccccn1)S(=O)(=O)c1ccc(OC)cc1	5.85
CN(C)CCN1C[C@@H]2CN(S(=O)(=O)c3ccccc3)C[C@@H]2C1=O	-112
O=C(c1cccs1)N1CCc2ncnc(C3CCOC3)c2CC1 (centres undefined)	-85.4
Cc1cc(-c2cnc(N3CCN(C)CC3)nc2C(C)C)on1	-5.97
O=C(NS(=O)(=O)c1cccc(C(F)(F)F)c1)c1cnsn1	-2.98
Cc1cc(C)n(CC(=O)N2Cc3cnc(C(C)(C)C)nc3C2)n1	3.1
CN1CCCC[C@@H]2[C@H]1[C@@H](c1ccccc1)CCN2C(=O)c1ccncc1	-13
CC1(c2nccs2)CCN(C(=O)CCN2CCOCC2)CC1	2.97
CCCN1CCN(C(=O)c2cccc3cccnc23)[C@H]2CS(=O)(=O)C[C@H]21	4.36
CCCc1n[nH]c(C2CN(C(=O)c3cc4c(s3)CCC4)CCO2)n1 (centres undefined)	-10.1
O=C(NC[C@]1(O)CN(Cc2ccc(F)cc2)C[C@H]1O)c1ccccn1	-7.8
CCc1cc(C)c(C(=O)N2CCCC(c3nnn[nH]3)C2)o1 (centres undefined)	1.02
O=C(c1ccncc1)N1CCN2C[C@H](Oc3cccnc3)C[C@H]2C1	2.83
Cc1cc(C(=O)NCc2cccnc2OC(C)C)no1	-7.37
O=C(c1cscn1)N1CC[C@]2(C[C@@H](OCCN3CCCC3)CO2)C1	0.462
NCCc1cccc(CN2CCN(c3cccc(Cl)c3)C(=O)C2)c1	-5.29

SMILES	cytotoxicity at 10 µM [%]
CCCOC(=O)N1CCCn2nc(C(=O)Nc3ccccc3)cc2C1	7.23
CCCNC(=O)c1cc(OC)c(OC)cc1N(C)S(C)(=O)=O	-5.18
CCC(Cn1ccnc1)n1cnc2scc(C)c2c1=O (centres undefined)	10.7
Cc1csc(N2CCN(C(=O)CCn3cccn3)CC2)n1	-9.41
CC(C)c1nccn1-c1cncc(C2CCCN2Cc2cccnc2)n1 (centres undefined)	-6.27
Cc1cnn(CCNCc2cc(=O)n3cc(Cl)ccc3n2)c1	0.217
O=C1CCC2(CCC(NC3CCOC3)CC2)N1Cc1ccncc1 (centres undefined)	3.61
Cn1cccc(NC(=O)N2CCC(COCc3ccccc3)C2)c1=O (centres undefined)	3.67
N#Cc1cc(Cl)ccc1N1CCOC(C(N)=O)C1 (centres undefined)	11.7
Cc1nc(C2CCCN(S(C)(=O)=O)C2)sc1Br (centres undefined)	-10.3
Cc1cnn(CC2CCCCN2C(=O)c2ccc3nnc(C)n3c2)c1 (centres undefined)	7.87
O=C1CCCN1c1cccc(N2CCC(NCCc3cscn3)CC2)c1	-26
Cc1ccccc1C1(C(=O)NCCN2CCC(C)CC2)CCOCC1	3.57
Cc1nn(C)c(C)c1NC(=O)CN1CCCC1c1noc(C(C)C)n1 (centres undefined)	-1.08
CN1CCOC(CNCc2csc(C3CCCC3)n2)C1 (centres undefined)	-0.383
CCN1CCn2c(C)cnc2C12CCN(C(=O)NC)CC2	0.906
CC(C)=CCN1CCN(CCCc2ccccc2)[C@H]2CS(=O)(=O)C[C@H]21	-1.06
O=c1ccc2c([nH]1)CCC(NS(=O)(=O)C1CC1)C2 (centres undefined)	3.66
CCc1cnc(N)nc1NCc1ccc(OC)cc1OC	14.7
COc1cc2c(cc1OC)S(=O)(=O)N(Cc1ccc(C)cc1)C2=O	8.74
c1ccc2c(OCCN3CCn4c(nnc4C4CC4)C3)cccc2c1	-3.87
Cc1cccc(CN2Cc3ncn(C)c3C(COCC(=O)N(C)C)C2)n1 (centres undefined)	4.56
